Bioassay records: PubChem BioAssay, several laboratories
A selection: hits, their analogues and other compounds. The true share with any hit is near 2.7%.
Wee1 degr inh: inhibitors of human Wee1 degradation. HeLa Luc-Wee1K328M stability, luciferase luminescence; 100% = proteasome inhibitor MG132 effect. reporter increase, % at 5 µM. 220,000 tested, 1.2% active. AID 1321;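 active means activation above the mean of all tested compounds plus 3 SD, set per screening run, cut at about 8.8% in these data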;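 further: cells exposed to compound for 20 h before luminescence read; 0% = DMSO alone and 100% = MG132 at 30 µM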
Target sequence (P30291 whole entry K328M): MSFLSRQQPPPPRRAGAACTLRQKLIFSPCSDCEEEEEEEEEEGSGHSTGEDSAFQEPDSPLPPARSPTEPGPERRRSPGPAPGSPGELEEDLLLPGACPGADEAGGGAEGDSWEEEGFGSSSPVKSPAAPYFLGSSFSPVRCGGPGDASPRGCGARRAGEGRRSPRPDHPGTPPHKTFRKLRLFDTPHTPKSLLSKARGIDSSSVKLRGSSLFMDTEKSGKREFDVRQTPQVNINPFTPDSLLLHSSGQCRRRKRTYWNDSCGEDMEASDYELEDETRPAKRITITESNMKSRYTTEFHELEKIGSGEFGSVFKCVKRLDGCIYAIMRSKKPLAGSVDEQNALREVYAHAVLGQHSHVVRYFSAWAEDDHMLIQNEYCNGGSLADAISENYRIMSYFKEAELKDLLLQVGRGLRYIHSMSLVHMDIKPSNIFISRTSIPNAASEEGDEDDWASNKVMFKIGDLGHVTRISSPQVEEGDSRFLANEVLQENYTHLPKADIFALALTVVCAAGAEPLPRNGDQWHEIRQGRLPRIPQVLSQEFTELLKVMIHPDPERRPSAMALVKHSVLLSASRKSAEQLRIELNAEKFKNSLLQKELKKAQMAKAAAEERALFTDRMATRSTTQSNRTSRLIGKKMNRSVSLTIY
14-3-3 Bad PPI: disrupts binding of bovine 14-3-3 zeta to phospho-Bad peptide; P63103; TR-FRET 14-3-3zeta/Dy647-pBad peptide displacement, 1 h; inhibition, % at 21.7 µM; 220,000 tested, 0.71% active;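 active means inhibition above about 70%, limit read from the data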;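 further: 0% = full 14-3-3 plus peptide FRET controls and 100% = background without 14-3-3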
Hck-Nef inh: human Hck-Nef kinase inhibition | P08631 | Recombinant Hck-YEEI plus Nef, Z-Lyte FRET kinase assay | inhibition, % at 20 µM | 220,000 tested, 0.68% active | AID 463187;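 active means Hck-Nef kinase inhibition above about 50%, limit read from the data; inactive means inhibition below that limit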;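 further: 0% = DMSO with Hck plus Nef and 100% = Hck alone without Nef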
TbHK1 inh: blocks Trypanosoma brucei hexokinase 1 activity; inhibition, % at 10 µM; 220,000 tested, 0.11% active; AID 1430; recombinant TbHK1, G6PDH-coupled NADH A340;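 active means inhibition of 50% or more in the single-dose primary screen; inactive means inhibition below 50%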
MDM2 E3 inh: inhibitors of human Mdm2 E3 ubiquitin ligase. cell-based MDM2 ubiquitination luciferase reporter, 2 h; 0 = plate control, 100 = twice control, blank-subtracted. AID 1230. 210,000 tested, 0.11% active. Q00987. signal enhancement, % at 5 µM;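 active means signal enhancement of 30% or more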;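 further: luminescence tracks abundance of the self-degrading MDM2-luciferase fusion protein; higher signal means inhibition of MDM2 E3 ligase activity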
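Material: Stable MDM2–luciferase fusion reporter cells | Amount: 2000 cells seeded into each well | Dosing: One concentration, 5 µM, with 0.2% DMSO | Incubation: 4 h cell settling then 2 h compound exposure, 37 °C | Measured by: Luciferase luminescence | Read-out basis: % enhancement relative to plate controls after blank subtraction | Benchmarks: Control and blank well means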
Wee1 stab conf: confirmation of human Wee1 degradation inhibitors | shares compounds with Wee1 degr inh | 1,100 tested, 4% active | activation, % at 5 µM | HeLa Luc-Wee1K328M degradation, luminescence; vehicle 0%, proteasome-blocked wells 100%; in the data active means activation above about 8.9%
* hit, by the source's call; nt = no result shown.

SMILES | Wee1 degr inh | 14-3-3 Bad PPI | Hck-Nef inh | TbHK1 inh | MDM2 E3 inh | Wee1 stab conf
COc1ccc(-n2nc3cc(C)c(NC(C)=O)cc3n2)cc1 | 12* | 6 | 12 | -24 | -56 | -4
O=C(NCc1ccccc1)c1ccc(CN(c2ccccn2)S(=O)(=O)c2ccccc2)cc1 | -3 | -2 | 1 | -7 | -11 | nt
CC(=O)c1cccc(NC(=O)c2ccoc2C)c1 | 0 | -7 | 20 | 2 | -1 | nt
COc1cccc(-c2nn(-c3ccccc3)cc2/C=C(/NC(=O)c2ccccc2)C(=O)O)c1 | -1 | 1 | 15 | -3 | 1 | nt
CCN(CC(=O)NCc1cccs1)c1ccc(S(=O)(=O)N2CCCC2)cn1 | 14* | -10 | 26 | 4 | 0 | 2
NC(=O)[C@H]1CC2(CC(c3cccc(NC(=O)COc4ccc(Cl)cc4)c3)=NO2)CN1C(=O)Cc1ccc([N+](=O)[O-])cc1 (stereo not given in full) | nt | 1 | 30 | -16 | -21 | nt
CC(C)CNC(=S)NNC(=O)CC(C)O (stereo not given) | 11* | -13 | 6 | -3 | -18 | 1
CC(C)Cn1c(N)c(C(=O)COC(=O)c2ccc([N+](=O)[O-])o2)c(=O)n(C)c1=O | 16* | 7 | 18 | -3 | -7 | 3
N=C1/C(=C/c2cccn2-c2ccc([N+](=O)[O-])cc2)C(=O)N=C2SC=CN12 | -1 | 11 | 13 | -18 | -20 | nt
Cc1nn2cc(-c3ccc(Cl)cc3)nc2s1 | 14* | -4 | 1 | -10 | -27 | 0
CCOC(=O)C1=c2/c(=C/c3ccncc3)c(N)c(C(=O)OC)n2C(=O)C(c2ccncc2)S1 (stereo not given) | 19* | 58 | 16 | -21 | -20 | 1
CCOC(=O)c1ccc(N2C(=O)C3ON(c4ccccc4)C(c4ccco4)C3C2=O)cc1 (stereo not given) | -4 | 5 | 5 | -9 | -10 | nt
COc1ccc(/C=C/C(=O)c2ccccn2)cc1 | 12* | -12 | 25 | -6 | 10 | -1
Cc1ccc(NC(=O)COC(=O)CSC(=S)N2CCOCC2)cc1 | -2 | -5 | 21 | 0 | -9 | nt
COc1ccc2c(c1)c(=O)cc(-c1ccccc1)n2C | 11* | -4 | 9 | -17 | -11 | 3
O=C(Oc1ccc(/C=N/Nc2ccccc2)cc1)c1ccccc1 | -1 | -7 | -2 | -4 | 1 | nt
NC(=O)[C@@H]1CCCN1Cc1nc(-c2cccs2)no1 | 11* | -2 | 5 | -6 | 1 | -1
C=C(C)COc1ccc(-c2[nH]ncc2Oc2ccc(OC)cc2)c(O)c1 | 18* | 0 | -7 | 17 | -6 | 4
Cn1c(SCC(=O)Nc2cccc(S(=O)(=O)NC3=NCCCCC3)c2)nnc1-c1ccccc1 | -1 | -3 | 19 | -4 | -4 | nt
CCNC(=O)CN1C(=O)NC(CCc2ccccc2)C1=O (stereo not given) | 2 | -2 | 1 | 0 | -21 | nt
C/C(=N\NC(=O)c1ccc(N2CCCC2=O)cc1)c1ccncc1 | 15* | -2 | 13 | -13 | -13 | 0
Cn1c(CCc2ccc(N)cc2)nc2ccccc21 | 18* | 51 | 6 | -1 | -26 | 4
Cc1nn(-c2cccc(C(F)(F)F)c2)c(=O)c2noc(C)c12 | -2 | -2 | 8 | -12 | -12 | nt
Cc1ccccc1Nc1nnc(SCC2CCCCO2)s1 (stereo not given) | 3 | -10 | 5 | -3 | -14 | nt
CCOC(=O)c1sc(/N=C/N(C)C)nc1C | -1 | -11 | 2 | 1 | -5 | nt
SMILES | Wee1 degr inh | 14-3-3 Bad PPI | Hck-Nef inh | TbHK1 inh | MDM2 E3 inh | Wee1 stab conf
COC(=O)c1c(NC(=O)c2ccc(C)cc2)csc1C | 13* | -17 | 3 | -4 | -16 | 4
CC(c1ccccc1)n1cc(C(=O)NCC2COc3ccccc3O2)nn1 (stereo not given) | 15* | -2 | 1 | 3 | -13 | 3
COc1ccc(C(c2nnnn2C2CCCC2)N2CCC(C)CC2)c(OC)c1 (stereo not given) | 41* | 3 | -1 | 3 | -3 | -1
CCN(CC)C(=O)C1CCCN(Cc2ccc3c(c2)OCO3)C1 (stereo not given) | 1 | 44 | -15 | 5 | -6 | nt
CCCCC(CC(O)COCCC)c1n[nH]c(=S)n1-c1ccccc1 (stereo not given) | -3 | -5 | 11 | 13 | -8 | nt
CCOC(=O)c1c(CN2CCCCC2)oc2ccc(OC)cc12 | -1 | 35 | -2 | -4 | -13 | nt
CN(C)c1ccc(/C=C/c2nnnn2-c2ccccc2)cc1 | 12* | -27 | 16 | 14 | -5 | 4
COc1ccc(C(=O)C2CN(c3ccccc3)CC2c2ccc(Cl)cc2)cc1 (stereo not given) | 0 | 7 | 2 | -1 | -5 | nt
Cc1[nH][nH]c(=O)c1C(c1ccc([N+](=O)[O-])cc1)c1c(C)[nH][nH]c1=O | 11* | -7 | 1 | -14 | -10 | 0
NC(=O)c1ccsc1NC(=O)COC(=O)C1CC2CCCC(C1)C2=O (stereo not given) | -1 | -5 | 30 | -8 | -3 | nt
Cc1nnc(SCC(=O)NCc2ccc(F)cc2)[nH]c1=O | 11* | 5 | -3 | -2 | 8 | 2
Cc1nnc(NC(=O)c2ccco2)s1 | -1 | -1 | 19 | -9 | -19 | nt
CCN(CC)C(=O)c1c(-c2ccccc2)oc2ccc(OC)cc12 | 17* | 6 | -7 | -3 | -10 | 0
CCCC(=O)Nc1cc(C)c(NC(=O)C23CC4CC(CC(C4)C2)C3)cn1 | -1 | 3 | 0 | -4 | 0 | nt
CC(=O)OCC(=O)c1ccc2ccn(C(C)=O)c2c1 | 14* | 5 | 1 | -16 | -13 | 0
Cc1c(Cl)cnc(NC(=O)COC(=O)c2cc3c(s2)CCC(C)C3)c1Cl (stereo not given) | -3 | -3 | 3 | -9 | -13 | nt
C/C(CC(C)(C)c1ccccc1)=N\NS(=O)(=O)c1ccccc1 | -3 | -7 | 20 | -2 | -4 | nt
COc1ccc2nc(C)cc(SCC(=O)NNC(=O)COc3cccc4ccccc34)c2c1 | -1 | 57 | 3 | -4 | 4 | nt
COc1ccc2cc(C(N)=O)c(=Nc3ccccc3)oc2c1 | 11* | -9 | 1 | -11 | -20 | 5
COc1ccc(CC(=O)O/N=C(\N)c2ccccn2)cc1 | 16* | -3 | -1 | -6 | -9 | 4
O=C(Cc1ccccc1[N+](=O)[O-])NCc1ccc(Cl)cc1 | -1 | 2 | -6 | -7 | -3 | nt
CNC(=O)c1c(Cl)cnn1-c1ccc(F)cc1 | 13* | -12 | 9 | -3 | -6 | 3
